Measured values of several laboratories.
Lines come from different studies, so protocols differ.

| SMILES | target or system | test | setting | endpoint | value |
| --- | --- | --- | --- | --- | --- |
| O=C(NC(=S)Nc1ccccn1)c1ccco1 | Leishmania donovani | parasite growth, resazurin | promastigote | IC50 | 2.3 µM |
| C=CCNC(=S)NNC(=O)COc1ccc2c(C)c(CC)c(=O)oc2c1C | PC-3 | cell growth or viability, MTT | 31.25 µg/mL | viability | 99.9% |
| O=C(NC(=S)Nc1cccc(O)c1)c1ccco1 | Leishmania donovani | parasite growth, resazurin | promastigote | IC50 | 0.48 µM |
| Cc1c(Cc2ccccc2)c(=O)oc2c(C)c(OCC(=O)NN=Cc3ccco3)ccc12 | PC-3 | cell growth or viability, MTT | 250 µg/mL | viability | 11.1% |
| O=C1O[C@H]([C@@H](O)CO)C(O)=C1O |  | ABTS scavenging, absorbance | 30 min | IC50 | 11.3 µM |
| O=C1O[C@H]([C@@H](O)CO)C(O)=C1O |  | ABTS scavenging |  | IC50 | 350 µM |
| Cc1cccc(/C=C/C(=O)Nc2cccc(-c3ccnc(N4CCC(CO)CC4)c3)c2)c1 | A549 | cell growth or viability, MTT | 5 µM | inhibition | 52.9% |
| CCCOc1ccc2c(C)c(CC)c(=O)oc2c1C | PC-3 | cell growth or viability, MTT | 250 µg/mL | viability | 26.3% |
| O=C(NC(=S)Nc1ccccc1O)c1ccco1 | Leishmania donovani | parasite growth, resazurin | promastigote | IC50 | 2.46 µM |
| COc1cccc2c1C(=O)c1c(O)c3c(c(O)c1C2=O)C[C@@](O)(C(=O)CO)C[C@@H]3O[C@H]1C[C@H](N)[C@H](O)[C@H](C)O1 | A549 | cell growth or viability, MTT | 25 µg/mL, 48 h, serum-free | viability | 38.2% |
| O=C(C=Cc1ccccc1)Nc1cccc(-c2ccnc(N3CCC(O)CC3)c2)c1 | A549 | cell growth or viability, MTT | 5 µM | inhibition | 54.8% |
| O=C(NC(=S)Nc1ccccn1)c1cccs1 | Leishmania donovani | parasite growth, resazurin | promastigote | IC50 | 1.26 µM |
| Cc1c(Cc2ccccc2)c(=O)oc2c(C)c(OCC(=O)NN=Cc3ccc(Cl)cc3)ccc12 | PC-3 | cell growth or viability, MTT | 250 µg/mL | viability | 29% |
| C=CC(=O)NC1CCN(c2ncc3ncnc(Nc4ccc(Oc5ccc6c(c5)ncn6C)c(C)c4)c3n2)CC1 | NCI-H2170 | cell growth or viability |  | EC50 | 0.038 µM |
| CCCCCCCCCCCCCCCCOP(=O)([O-])OCC[N+](C)(C)C | Leishmania donovani | parasite growth, resazurin | promastigote | IC50 | 1.97 µM |
| Cc1c(C)c2c(c(C)c1O)CCC(C)(C(=O)O)O2 (stereo not shown) |  | ABTS scavenging |  | IC50 | 160 µM |
